In ChEMBL document CHEMBL1800022, “Structure-activity relationships of a series of analogues of the RFamide-related peptide 26RFa” (J Med Chem, 2011):
Non-standard residues stand in square brackets, D forms with d. Residues, ends and D or L forms follow the SMILES beside them. *: point of attachment. Adamantane1carbonyl = O=C(C12CC3CC(CC(C3)C1)C2)*; Phenylacetyl(4-F) = O=C(Cc1ccc(F)cc1)*; Cha = N[C@@H](CC1CCCCC1)C(=O)O; Tle = CC(C)(C)[C@H](N)C(=O)O; X2 = CN(C)C(=NCC(=O)*)N(C)C; X3 = C1CCN(N(N2CCCCC2)*)CC1; hSer = N[C@@H](CCO)C(=O)O; 2Furoyl = O=C(c1ccco1)*; Nva = CCC[C@H](N)C(=O)O; Abu = CC[C@H](N)C(=O)O; NHBn = c1ccc(CN*)cc1; X1 = CCN(Cc1ccccc1)*

Target: T1, Pyroglutamylated RF-amide peptide receptor (Homo sapiens, UniProt Q96P65)
T1 sequence (Q96P65 whole entry): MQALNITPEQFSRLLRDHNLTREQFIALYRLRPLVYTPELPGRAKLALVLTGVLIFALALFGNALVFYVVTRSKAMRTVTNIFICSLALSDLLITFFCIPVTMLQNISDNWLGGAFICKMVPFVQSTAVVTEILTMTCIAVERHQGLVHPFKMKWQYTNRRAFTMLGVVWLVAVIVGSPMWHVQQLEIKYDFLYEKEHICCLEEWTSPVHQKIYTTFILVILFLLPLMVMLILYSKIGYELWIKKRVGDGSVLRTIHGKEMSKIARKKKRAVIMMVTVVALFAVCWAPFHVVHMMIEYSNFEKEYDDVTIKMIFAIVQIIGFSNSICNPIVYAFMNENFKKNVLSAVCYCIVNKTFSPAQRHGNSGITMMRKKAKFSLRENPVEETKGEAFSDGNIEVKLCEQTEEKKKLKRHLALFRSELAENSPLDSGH
Assay: Agonist activity at DYKDDDDK-flagged human GPR103 receptor expressed in CHO-K1 cells co-expressing G-protein alpha16 assessed as stimulation of calcium mobilization after 2 mins by fluorometric analysis
Type: functional, cell-based
Procedure, shortened: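 CHO-K1 cells stably expressing Gα16 and C-terminally flag-tagged human GPR103 (Geneticin-selected), plated at 40 000 cells/well 24 h before assay. Loaded with 2 μM Fluo-4AM for 1 h, washed, then 30 min in HBSS with 2.5 mM probenecid and 5 mM HEPES. Peptides added at 10^-12 to 10^-5 M final and fluorescence read for 2 min. Triplicates; EC50 from sigmoidal variable-slope fit, at least three experiments.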

Structure (SMILES)	EC50 [µM]
CC[C@H](NC(=O)[C@H](Cc1ccccc1)NC(=O)CNC(=O)CN)C(=O)N[C@@H](Cc1ccccc1)C(=O)N[C@@H](CCCNC(=N)N)C(=O)N[C@@H](Cc1ccccc1)C(N)=O (H-GGF[Abu]FRF-NH2)	0.355
CC(C)C[C@H](NC(=O)[C@H](Cc1ccccc1)NC(=O)CNC(=O)CN)C(=O)N[C@@H](Cc1ccccc1)C(=O)N[C@@H](CCCN=C(N)N)C(=O)N[C@@H](Cc1ccccc1)C(N)=O (H-GGFLFRF-NH2)	1.47
NC(=O)[C@H](Cc1ccccc1)NC(=O)[C@H](CCCN=C(N)N)NC(=O)[C@H](Cc1ccccc1)NC(=O)[C@H](CO)NC(=O)[C@H](Cc1ccccc1)NC(=O)CNC(=O)CNC(=O)Cc1ccc(F)cc1 ({Phenylacetyl(4-F)}-GGFSFRF-NH2)	0.83
CC[C@@H](C)[C@H](NC(=O)[C@H](Cc1ccccc1)NC(=O)CNC(=O)CN)C(=O)N[C@@H](Cc1ccccc1)C(=O)N[C@@H](CCCN=C(N)N)C(=O)N[C@@H](Cc1ccccc1)C(N)=O	0.817
C[C@H](NC(=O)[C@H](Cc1cnc[nH]1)NC(=O)[C@@H](N)CCC(=O)O)C(=O)NCC(=O)N[C@@H](CS)C(=O)N[C@@H](CCCN=C(N)N)C(=O)N[C@@H](Cc1ccccc1)C(=O)N[C@@H](CCCN=C(N)N)C(=O)N[C@@H](Cc1ccccc1)C(N)=O (H-EHAGCRFRF-NH2)	2.91
NCCCC[C@H](NC(=O)[C@H](CCCCN)NC(=O)[C@H](CCCN=C(N)N)NC(=O)[C@H](CO)NC(=O)[C@@H](N)Cc1ccc(O)cc1)C(=O)NCC(=O)NCC(=O)N[C@@H](Cc1ccccc1)C(=O)N[C@@H](CO)C(=O)N[C@@H](Cc1ccccc1)C(=O)N[C@@H](CCCN=C(N)N)C(=O)N[C@@H](Cc1ccccc1)C(N)=O (H-YSRKKGGFSFRF-NH2)	0.138
CC(C)C[C@H](NC(=O)[C@H](CCC(=O)O)NC(=O)[C@@H](N)CCC(=O)O)C(=O)N[C@@H](CC(N)=O)C(=O)NCC(=O)N[C@@H](Cc1ccc(O)cc1)C(=O)N[C@@H](CO)C(=O)N[C@@H](CCCNC(=N)N)C(=O)N[C@@H](CCCCN)C(=O)N[C@@H](CCCCN)C(=O)NCC(=O)NCC(=O)N[C@@H](Cc1ccccc1)C(=O)N[C@@H](CO)C(=O)N[C@@H](Cc1ccccc1)C(=O)N[C@@H](CCCNC(=N)N)C(=O)N[C@@H](Cc1ccccc1)C(N)=O (H-EELNGYSRKKGGFSFRF-NH2)	0.0375
CC(C)(C)[C@H](NC(=O)[C@H](Cc1ccccc1)NC(=O)CNC(=O)CN)C(=O)N[C@@H](Cc1ccccc1)C(=O)N[C@@H](CCCN=C(N)N)C(=O)N[C@@H](Cc1ccccc1)C(N)=O (H-GGF[Tle]FRF-NH2)	1.82
N=C(N)NCCC[C@H](NC(=O)[C@H](Cc1ccccc1)NC(=O)[C@H](CO)NC(=O)[C@H](Cc1ccccc1)NC(=O)CNC(=O)CNC(=O)[C@H](CCCCN)NC(=O)[C@H](CCCCN)NC(=O)[C@@H](N)CCCNC(=N)N)C(=O)N[C@@H](Cc1ccccc1)C(N)=O (H-RKKGGFSFRF-NH2)	0.282
N=C(N)NCCC[C@H](NC(=O)[C@H](Cc1ccccc1)NC(=O)[C@H](CO)NC(=O)[C@H](Cc1ccccc1)NC(=O)CNC(=O)CNC(=O)C12CC3CC(CC(C3)C1)C2)C(=O)N[C@@H](Cc1ccccc1)C(N)=O (Adamantane1carbonyl-GGFSFRF-NH2)	0.588
CC(=O)NCC(=O)NCC(=O)N[C@@H](Cc1ccccc1)C(=O)N[C@@H](CO)C(=O)N[C@@H](Cc1ccccc1)C(=O)N[C@@H](CCCNC(=N)N)C(=O)N[C@@H](Cc1ccccc1)C(N)=O (Ac-GGFSFRF-NH2)	1.44
NCCCC[C@H](NC(=O)[C@H](CCCCN)NC(=O)[C@H](CCCN=C(N)N)NC(=O)[C@H](CO)NC(=O)[C@H](Cc1ccc(O)cc1)NC(=O)CNC(=O)[C@@H](N)CC(N)=O)C(=O)NCC(=O)NCC(=O)N[C@@H](Cc1ccccc1)C(=O)N[C@@H](CO)C(=O)N[C@@H](Cc1ccccc1)C(=O)N[C@@H](CCCN=C(N)N)C(=O)N[C@@H](Cc1ccccc1)C(N)=O (H-NGYSRKKGGFSFRF-NH2)	0.0953
NCCCC[C@H](NC(=O)[C@H](CCCCN)NC(=O)[C@H](CCCN=C(N)N)NC(=O)[C@@H](N)CO)C(=O)NCC(=O)NCC(=O)N[C@@H](Cc1ccccc1)C(=O)N[C@@H](CO)C(=O)N[C@@H](Cc1ccccc1)C(=O)N[C@@H](CCCN=C(N)N)C(=O)N[C@@H](Cc1ccccc1)C(N)=O (H-SRKKGGFSFRF-NH2)	0.237
N=C(N)NCCC[C@H](NC(=O)[C@H](Cc1ccccc1)NC(=O)[C@H](CC1CCCCC1)NC(=O)[C@H](Cc1ccccc1)NC(=O)CNC(=O)CN)C(=O)N[C@@H](Cc1ccccc1)C(N)=O (H-GGF[Cha]FRF-NH2)	1.1
NC(=O)[C@H](Cc1ccccc1)NC(=O)[C@H](CCCN=C(N)N)NC(=O)[C@H](Cc1ccccc1)NC(=O)[C@H](CO)NC(=O)[C@H](Cc1ccccc1)NC(=O)CNC(=O)CNC(=O)c1ccco1 (2Furoyl-GGFSFRF-NH2)	0.695

Continued by falling EC50, values first:

EC50 [µM]	Structure (SMILES)
1.63	CC(C)[C@H](NC(=O)[C@H](Cc1ccccc1)NC(=O)CNC(=O)CN)C(=O)N[C@@H](Cc1ccccc1)C(=O)N[C@@H](CCCN=C(N)N)C(=O)N[C@@H](Cc1ccccc1)C(N)=O (H-GGFVFRF-NH2)
1.33	C[C@H](NC(=O)CNC(=O)CN)C(=O)N[C@@H](CO)C(=O)N[C@@H](Cc1ccccc1)C(=O)N[C@@H](CCCNC(=N)N)C(=O)N[C@@H](Cc1ccccc1)C(N)=O (H-GGASFRF-NH2)
1.31	C[C@H](NC(=O)[C@H](Cc1ccccc1)NC(=O)CNC(=O)CN)C(=O)N[C@@H](Cc1ccccc1)C(=O)N[C@@H](CCCNC(=N)N)C(=O)N[C@@H](Cc1ccccc1)C(N)=O (H-GGFAFRF-NH2)
1.2	NCC(=O)NCC(=O)N[C@@H](Cc1ccccc1)C(=O)N[C@@H](CO)C(=O)N[C@@H](Cc1ccccc1)C(=O)N[C@@H](CCCN=C(N)N)C(=O)N[C@@H](Cc1ccccc1)C(=O)N(N1CCCCC1)N1CCCCC1 (H-GGFSFRF-X3)
1.09	CCN(Cc1ccccc1)C(=O)[C@H](Cc1ccccc1)NC(=O)[C@H](CCCN=C(N)N)NC(=O)[C@H](Cc1ccccc1)NC(=O)[C@H](CO)NC(=O)[C@H](Cc1ccccc1)NC(=O)CNC(=O)CN (H-GGFSFRF-X1)
0.455	CN(C)C(=NCC(=O)N[C@@H](Cc1ccccc1)C(=O)N[C@@H](CO)C(=O)N[C@@H](Cc1ccccc1)C(=O)N[C@@H](CCCNC(=N)N)C(=O)N[C@@H](Cc1ccccc1)C(N)=O)N(C)C (X2-FSFRF-NH2)
0.374	N=C(N)NCCC[C@H](NC(=O)[C@H](Cc1ccccc1)NC(=O)[C@H](CCO)NC(=O)[C@H](Cc1ccccc1)NC(=O)CNC(=O)CN)C(=O)N[C@@H](Cc1ccccc1)C(N)=O (H-GGF[hSer]FRF-NH2)
0.233	CCC[C@H](NC(=O)[C@H](Cc1ccccc1)NC(=O)CNC(=O)CN)C(=O)N[C@@H](Cc1ccccc1)C(=O)N[C@@H](CCCNC(=N)N)C(=O)N[C@@H](Cc1ccccc1)C(N)=O (H-GGF[Nva]FRF-NH2)
0.185	N=C(N)NCCC[C@H](NC(=O)[C@H](Cc1ccccc1)NC(=O)[C@H](CO)NC(=O)[C@H](Cc1ccccc1)NC(=O)CNC(=O)CNC(=O)[C@H](CCCCN)NC(=O)[C@H](CCCCN)NC(=O)[C@H](CCCNC(=N)N)NC(=O)[C@H](CO)NC(=O)[C@H](Cc1ccc(O)cc1)NC(=O)CN)C(=O)N[C@@H](Cc1ccccc1)C(N)=O (H-GYSRKKGGFSFRF-NH2)
0.039	CC(C)C[C@H](NC(=O)[C@H](CC(N)=O)NC(=O)CNC(=O)[C@H](CC(C)C)NC(=O)[C@@H]1CCCN1C(=O)CNC(=O)[C@H](CO)NC(=O)[C@@H](N)[C@@H](C)O)C(=O)N[C@@H](C)C(=O)N[C@@H](CCC(=O)O)C(=O)N[C@@H](CCC(=O)O)C(=O)N[C@@H](CC(C)C)C(=O)N[C@@H](CC(N)=O)C(=O)NCC(=O)N[C@@H](Cc1ccc(O)cc1)C(=O)N[C@@H](CO)C(=O)N[C@@H](CCCN=C(N)N)C(=O)N[C@@H](CCCCN)C(=O)N[C@@H](CCCCN)C(=O)NCC(=O)NCC(=O)N[C@@H](Cc1ccccc1)C(=O)N[C@@H](CO)C(=O)N[C@@H](Cc1ccccc1)C(=O)N[C@@H](CCCN=C(N)N)C(=O)N[C@@H](Cc1ccccc1)C(=O)NCc1ccccc1 (H-TSGPLGNLAEELNGYSRKKGGFSFRF-NHBn)
0.0049	CC(C)C[C@H](NC(=O)[C@H](CCC(=O)O)NC(=O)[C@H](CCC(=O)O)NC(=O)[C@H](C)NC(=O)[C@H](CC(C)C)NC(=O)[C@@H](NC(=O)CNC(=O)[C@H](CC(C)C)NC(=O)[C@@H]1CCCN1C(=O)CNC(=O)[C@H](CO)NC(=O)[C@H](C)N)[C@@H](C)O)C(=O)N[C@@H](CO)C(=O)N[C@@H](CO)C(=O)N[C@@H](Cc1ccc(O)cc1)C(=O)N[C@@H](CO)C(=O)N[C@@H](CCCNC(=N)N)C(=O)N[C@@H](CCCNC(=N)N)C(=O)N[C@@H](CCCCN)C(=O)NCC(=O)NCC(=O)N[C@@H](Cc1ccccc1)C(=O)N[C@@H](CO)C(=O)N[C@@H](Cc1ccccc1)C(=O)N[C@@H](CCCNC(=N)N)C(=O)N[C@@H](Cc1ccccc1)C(N)=O (H-ASGPLGTLAEELSSYSRRKGGFSFRF-NH2)
